Assay [1] can be described thus: Antagonistic activity against HOXA1-PBX1/DNA complex formation by electrophoretic mobility shift assay. The class given is functional. An outline of the steps:
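Recombinant mouse HOXA1 192–288 and mouse/human PBX1 233–319 (2.5 ng each) preincubated 15 min at 4 °C in HEPES pH 7.9 binding buffer with 135 mM NaCl, poly dIdC and inhibitor in DMSO, then 30 min at ~22 °C with 32P-labeled Klenow-extended annealed oligonucleotide probe. Run on 4% polyacrylamide gel in TBE, autoradiographed; IC50 from averaged densitometry of multiple gels; screened initially at 300 μM.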
In general terms: A gel shift assay detects complexes by their altered migration in electrophoresis.

Assay [2] deals with POU domain, class 3, transcription factor 3 (Mus musculus) (UniProt P31361). Briefly: Antagonistic activity against BRN1/DNA interaction by electrophoretic mobility shift assay.
POU domain, class 3, transcription factor 3 (Mus musculus), sequence (P31361 whole entry, looked up, the tested form may be a part): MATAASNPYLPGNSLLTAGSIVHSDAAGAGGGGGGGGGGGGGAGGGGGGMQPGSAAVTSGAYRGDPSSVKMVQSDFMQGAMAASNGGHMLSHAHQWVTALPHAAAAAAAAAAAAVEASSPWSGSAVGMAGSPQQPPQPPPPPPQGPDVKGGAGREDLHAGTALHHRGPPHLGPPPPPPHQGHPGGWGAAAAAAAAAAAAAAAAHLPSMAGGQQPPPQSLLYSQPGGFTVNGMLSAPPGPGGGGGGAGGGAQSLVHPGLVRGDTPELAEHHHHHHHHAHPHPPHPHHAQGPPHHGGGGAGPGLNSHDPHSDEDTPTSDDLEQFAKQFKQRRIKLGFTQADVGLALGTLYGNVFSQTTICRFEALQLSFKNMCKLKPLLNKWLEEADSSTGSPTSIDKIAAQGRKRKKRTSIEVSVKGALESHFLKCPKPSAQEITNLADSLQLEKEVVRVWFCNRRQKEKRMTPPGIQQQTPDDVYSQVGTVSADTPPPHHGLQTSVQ
Assay [3] addresses POU domain, class 3, transcription factor 2 (Mus musculus) (UniProt P31360). Description: Antagonistic activity against BRN2/DNA interaction by electrophoretic mobility shift assay.

Some results are limits rather than exact numbers.

POU domain, class 3, transcription factor 2 (Mus musculus), sequence (P31360 whole entry, looked up, the tested form may be a part): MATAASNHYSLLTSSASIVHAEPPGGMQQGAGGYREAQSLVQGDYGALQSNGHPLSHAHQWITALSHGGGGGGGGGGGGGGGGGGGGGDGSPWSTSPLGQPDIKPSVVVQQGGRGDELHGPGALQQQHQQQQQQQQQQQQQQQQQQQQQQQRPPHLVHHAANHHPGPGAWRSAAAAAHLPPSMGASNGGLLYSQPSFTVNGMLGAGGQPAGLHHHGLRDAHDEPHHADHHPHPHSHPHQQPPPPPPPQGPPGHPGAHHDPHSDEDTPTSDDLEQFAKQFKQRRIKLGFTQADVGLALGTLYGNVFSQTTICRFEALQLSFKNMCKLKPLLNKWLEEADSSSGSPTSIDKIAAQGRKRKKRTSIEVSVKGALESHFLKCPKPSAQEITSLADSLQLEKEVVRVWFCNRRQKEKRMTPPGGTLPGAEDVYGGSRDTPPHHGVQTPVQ

As for `COc1ccc(NC(=O)COc2ccc(C(=O)Nc3cccc(F)c3)c3ccccc23)cc1`, the IC50 (usually the point on the concentration scale where inhibition reaches its midpoint) in assay [1] was found to be 161 µM.
For `CCOC(=O)CNC(=O)COc1ccc(C(=O)Nc2cccc(F)c2)c2ccccc12`, the IC50 in assay [1] is above 300 µM.
As for `NC(=O)COc1ccc(C(=O)Nc2cccc(F)c2)c2ccccc12`, the IC50 in assay [1] amounted to 272 µM.
For the compound `COc1ccc(NC(=O)COc2ccc(C(=O)Nc3cccc(F)c3)c3ccccc23)cc1OC`, in assay [1], the IC50 came to 464 µM.
With `O=C(COc1ccc(C(=O)Nc2cccc(F)c2)c2ccccc12)Nc1cccc(F)c1`, in assay [1], the IC50 was above 300 µM.
Same read-out and setting: then `CC(C)CNC(=O)COc1ccc(C(=O)Nc2cccc(F)c2)c2ccccc12`, with 298 µM; and `O=C(Nc1cccc(F)c1)c1ccc(OCC(=O)N2CCOCC2)c2ccccc12`, with above 300 µM.
Turning to `O=C(COc1ccc(C(=O)Nc2cccc(F)c2)c2ccccc12)Nc1ccc(O)cc1`, the IC50 in assay [1] amounted to 65 µM; in assay [2], 124 µM; in assay [3] it was 138 µM.
With `O=C(COc1ccc(C(=O)Nc2cccc(F)c2)c2ccccc12)NC1CC1`, the IC50 in assay [1] was 173 µM; in assay [2] it was 810 µM; in assay [3], above 10000 µM.
Take `C#CCNC(=O)COc1ccc(C(=O)Nc2cccc(F)c2)c2ccccc12`: the IC50 in assay [1] was 331 µM.
Consider `O=C(O)CNC(=O)COc1ccc(C(=O)Nc2cccc(F)c2)c2ccccc12`, for which, in assay [1], the IC50 was above 300 µM.
Turning to `O=C(COc1ccc(C(=O)Nc2cccc(F)c2)c2ccccc12)NCCOCc1ccccc1`, the IC50 in assay [1] was above 300 µM.
On the same count and under the same terms, the same measure for `O=C(COc1ccc(C(=O)Nc2cccc(F)c2)c2ccccc12)Nc1ccc(F)cc1`: 293 µM; for `CNC(=O)COc1ccc(C(=O)Nc2cccc(F)c2)c2ccccc12`: above 300 µM.
With `CCNC(=O)COc1ccc(C(=O)Nc2cccc(F)c2)c2ccccc12`, the IC50 in assay [1] was 200 µM.
Regarding `COc1cc(CNC(=O)COc2ccc(C(=O)Nc3cccc(F)c3)c3ccccc23)cc(OC)c1`, the IC50 in assay [1] was above 300 µM.
On to `CC(C)(C)NC(=O)COc1ccc(C(=O)Nc2cccc(F)c2)c2ccccc12`, for which the IC50 in assay [1] is above 300 µM.
For `O=C(COc1ccc(C(=O)Nc2cccc(F)c2)c2ccccc12)Nc1ccccc1F`, in assay [1], the IC50 was determined as 433 µM.
Turning to `O=C(COc1ccc(C(=O)Nc2cccc(F)c2)c2ccccc12)Nc1cccc(O)c1`, the values for the IC50 in assay [1], in assay [2] and in assay [3] were 86 µM, 142 µM and 148 µM, respectively.
On to `O=C(COc1ccc(C(=O)Nc2cccc(F)c2)c2ccccc12)NCCO`, for which the IC50 in assay [1] is above 300 µM.
Regarding `CC(C)NC(=O)COc1ccc(C(=O)Nc2cccc(F)c2)c2ccccc12`, the IC50 in assay [1] amounted to 272 µM.
Take `COc1cc(NC(=O)COc2ccc(C(=O)Nc3cccc(F)c3)c3ccccc23)cc(OC)c1`: the IC50 in assay [1] is above 300 µM.
For the compound `COc1ccccc1NC(=O)COc1ccc(C(=O)Nc2cccc(F)c2)c2ccccc12`, the IC50 in assay [1] was 718 µM.
Turning to `COc1ccc(OC)c(NC(=O)COc2ccc(C(=O)Nc3cccc(F)c3)c3ccccc23)c1`, the IC50 in assay [1] is above 300 µM.
As for `NNC(=O)COc1ccc(C(=O)Nc2cccc(F)c2)c2ccccc12`, in assay [1], the IC50 was above 300 µM.
In the case of `O=C(COc1ccc(C(=O)Nc2cccc(F)c2)c2ccccc12)NCC(F)(F)F`, the IC50 worked out at 111 µM in assay [1], 162 µM in assay [2] and 204 µM in assay [3].
As to `O=C(COc1ccc(C(=O)Nc2cccc(F)c2)c2ccccc12)Nc1ccccc1`, the IC50 in assay [1] amounted to 254 µM.
Turning to `CN(C)CCNC(=O)COc1ccc(C(=O)Nc2cccc(F)c2)c2ccccc12`, in assay [1], the IC50 was above 300 µM.
As for `CCCNC(=O)COc1ccc(C(=O)Nc2cccc(F)c2)c2ccccc12`, the IC50 in assay [1] amounted to 278 µM.
As for `CN(C)C(=O)COc1ccc(C(=O)Nc2cccc(F)c2)c2ccccc12`, in assay [1], the IC50 is above 300 µM.
Regarding `COc1cccc(NC(=O)COc2ccc(C(=O)Nc3cccc(F)c3)c3ccccc23)c1`, the IC50 in assay [1] was 580 µM.
As to `Cc1ccc(NC(=O)COc2ccc(C(=O)Nc3cccc(F)c3)c3ccccc23)c(C)c1`, the IC50 in assay [1] is above 300 µM.

Values taken from ChEMBL document CHEMBL1149333, “Privileged scaffolds for blocking protein-protein interactions: 1,4-disubstituted naphthalene antagonists of transcription factor complex HOX-PBX/DNA” (Bioorg Med Chem Lett, 2004).
